The text below walks through data of paper PMC3375358 (Journal of Medicinal Chemistry, 2012).

In one experiment the target is KIX-KID interaction (Homo sapiens, UniProt Q92793). The experiment in a line: in vitro renilla luciferase complementation assay for KIX-KID interaction. The experiment is classed as biochemical. Put shortly: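 KIX-KID binding was measured in vitro by renilla luciferase complementation, with test compounds up to 50 μM. IC50 values are given as mean ± SD from at least two independent experiments. The value is listed as >50 if IC50 was not reached at the top concentration.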

Experiment [1] has as its system CREB-mediated gene transcription. The experiment in a line: CREB reporter assay in HEK 293T cells. The experiment is classed as cell-based. The essentials:
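Inhibition of CREB-dependent reporter transcription by test compounds was measured in HEK 293T cells, with a top concentration of 50 μM. IC50 values are given as mean ± SD from at least two independent experiments. Where IC50 was not reached at the highest concentration, the value is recorded as >50.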
(In general: In a reporter assay the amount or activity of a reporter protein is the signal.)

Chain of KIX-KID interaction (Q92793 587-666 limits assumed): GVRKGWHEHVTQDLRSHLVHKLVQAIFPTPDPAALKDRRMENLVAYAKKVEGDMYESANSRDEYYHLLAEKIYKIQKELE

For `O=c1oc2cc3ccccc3cc2c(=O)n1-c1ccc(Cl)cc1` [Compound 2, 3-(4-Chlorophenyl)-2H-naphtho[2,3-e][1,3]oxazine-2,4-(3H)-dione], the “activity in inhibiting KIX-KID interaction (in words)” value on KIX-KID interaction was “neither of these compounds showed any activity”. For the same compound, in experiment [1], the “activity in cell-based CREB reporter assay (in words)” value is on record as “low or no inhibitory activity”. Regarding `O=c1[nH]c2cc3ccccc3cc2c(=O)n1-c1ccc(Cl)cc1` [Compound 3, 3-(4-Chlorophenyl)-benzo[g]quinazoline-2,4-(1H,3H)-dione], the “activity in inhibiting KIX-KID interaction (in words)” value at KIX-KID interaction is on record as “neither of these compounds showed any activity”. In addition, the “activity in cell-based CREB reporter assay (in words)” value in experiment [1] is reported as “low or no inhibitory activity”. For `Clc1ccc(Nc2noc3cc4ccccc4cc23)cc1` [Compound 4, N-(4-Chlorophenyl)-naphtho[2,3-d]isoxazol-3-amine], in that order: “inactive” and “very weak activity”. Take `Cn1nc(Nc2ccc(Cl)cc2)c2cc3ccccc3cc21` [Compound 6, N-(4-Chlorophenyl)-1-methyl-1H-benzo[f]indazol-3-amine]: the “activity in cell-based CREB reporter assay (in words)” value in experiment [1] was “inactive”.
